{"source": "ChEMBL document CHEMBL1149444", "about": "“Discovery of imidazo[1,2-b][1,2,4]triazines as GABA(A) alpha2/3 subtype selective agonists for the treatment of anxiety” (J Med Chem, 2006)", "key": {"[1]": {"target": "T1, GABA-A receptor; alpha-2/beta-3/gamma-2 (Homo sapiens, UniProt P18507+P28472+P47869)", "T1 sequence (P18507 whole entry)": "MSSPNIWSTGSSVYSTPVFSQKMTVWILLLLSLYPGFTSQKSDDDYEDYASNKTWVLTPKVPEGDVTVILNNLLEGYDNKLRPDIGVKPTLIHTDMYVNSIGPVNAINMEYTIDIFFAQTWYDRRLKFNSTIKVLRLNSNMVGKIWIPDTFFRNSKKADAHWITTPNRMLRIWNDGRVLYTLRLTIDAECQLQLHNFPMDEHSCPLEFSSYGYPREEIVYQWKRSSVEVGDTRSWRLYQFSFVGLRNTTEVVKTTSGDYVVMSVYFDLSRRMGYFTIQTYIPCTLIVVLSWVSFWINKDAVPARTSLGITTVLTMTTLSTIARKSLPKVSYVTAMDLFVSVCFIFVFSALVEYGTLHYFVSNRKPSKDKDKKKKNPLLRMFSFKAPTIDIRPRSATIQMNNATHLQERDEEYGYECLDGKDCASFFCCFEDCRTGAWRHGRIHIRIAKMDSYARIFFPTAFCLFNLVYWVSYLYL", "T1 sequence (P28472 whole entry)": "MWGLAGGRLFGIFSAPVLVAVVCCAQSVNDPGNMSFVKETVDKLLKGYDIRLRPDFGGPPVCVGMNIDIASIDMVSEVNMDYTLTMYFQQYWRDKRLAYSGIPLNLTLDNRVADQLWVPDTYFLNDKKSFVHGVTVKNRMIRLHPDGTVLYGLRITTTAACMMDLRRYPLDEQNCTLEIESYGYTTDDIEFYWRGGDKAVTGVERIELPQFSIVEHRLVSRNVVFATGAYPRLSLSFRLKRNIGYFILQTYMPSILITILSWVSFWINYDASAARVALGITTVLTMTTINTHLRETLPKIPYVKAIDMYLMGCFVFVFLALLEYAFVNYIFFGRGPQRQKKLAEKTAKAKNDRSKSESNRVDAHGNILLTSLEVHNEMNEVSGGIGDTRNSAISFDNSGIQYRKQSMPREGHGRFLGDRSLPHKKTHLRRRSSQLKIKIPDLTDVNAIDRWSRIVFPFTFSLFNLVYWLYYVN", "T1 sequence (P47869 whole entry)": "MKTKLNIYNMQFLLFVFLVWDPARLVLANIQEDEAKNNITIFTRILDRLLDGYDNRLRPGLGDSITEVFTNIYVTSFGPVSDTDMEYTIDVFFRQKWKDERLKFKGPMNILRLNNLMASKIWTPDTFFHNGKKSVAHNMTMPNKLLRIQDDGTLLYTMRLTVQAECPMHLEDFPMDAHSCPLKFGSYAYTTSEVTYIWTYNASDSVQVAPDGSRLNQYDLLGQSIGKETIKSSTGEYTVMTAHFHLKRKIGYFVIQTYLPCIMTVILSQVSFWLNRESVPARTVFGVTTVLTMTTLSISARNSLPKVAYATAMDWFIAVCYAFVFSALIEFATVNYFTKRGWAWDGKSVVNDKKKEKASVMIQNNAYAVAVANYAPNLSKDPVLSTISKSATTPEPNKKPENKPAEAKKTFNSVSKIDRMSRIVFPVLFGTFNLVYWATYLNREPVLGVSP", "test": "Displacement of [3H] Ro15-1788 from recombinant human GABAA alpha2 receptor plus beta-3-gamma-2 expressed in L(tk-) cells", "assay_type": "cell-based"}, "[2]": {"target": "GABA-A receptor; alpha-5/beta-3/gamma-2 (Homo sapiens) (UniProt P18507+P28472+P31644)", "test": "Efficacy against recombinant human GABAA alpha-5 receptor plus beta3gamma2 expressed in L(tk-) cells by whole cell patch clamp method relative to chlordiazepoxide", "assay_type": "functional, cell-based", "how_it_was_run": "(§1)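 Whole-cell patch clamp on L(tk-) cells stably expressing human alpha subunit plus beta3gamma2. GABA applied at an EC20-equivalent concentration. Modulation of that current measured across increasing test-compound concentrations. Efficacy is expressed relative to the maximal response to the full agonist chlordiazepoxide, set at 1.00.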"}, "[3]": {"target": "GABA-A receptor; alpha-2/beta-3/gamma-2 (Homo sapiens) (UniProt P18507+P28472+P47869)", "test": "Efficacy against recombinant human GABAA alpha2 receptor plus beta3gamma2 expressed in L(tk-) cells by whole cell patch clamp method relative to chlordiazepoxide", "assay_type": "functional, cell-based", "how_it_was_run": "as §1"}, "[4]": {"test": "Plasma clearance in rat at 1 mg/kg, iv or 1 mg/kg, po", "assay_type": "ADME, organism-based", "how_it_was_run": "(§2)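 Rat pharmacokinetics after dosing at 1 mg/kg iv and 1 mg/kg po. Plasma clearance in mL/min/kg, half-life in h and volume of distribution in L/kg.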"}, "[5]": {"test": "Half life in rat at 1 mg/kg, […] 1 mg/kg, po", "assay_type": "ADME, organism-based", "conditions": "in vivo", "how_it_was_run": "as §2"}, "[6]": {"test": "Half life in dog at 1 mg/kg, iv or 1 mg/kg, po", "assay_type": "ADME, organism-based, Canis lupus familiaris", "conditions": "in vivo", "how_it_was_run": "(§3)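 Pharmacokinetics in rat, dog or rhesus after 1 mg/kg iv and 1 mg/kg po dosing. Plasma clearance (mL/min/kg), half-life (h), volume of distribution (L/kg) and oral bioavailability (%) were derived.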"}, "[7]": {"test": "Volume of distribution in dog at 1 mg/kg, iv or 1 mg/kg, po", "assay_type": "ADME, organism-based, Canis lupus familiaris", "conditions": "in vivo, read-out: Vdss", "how_it_was_run": "as §3"}, "Rattus norvegicus [8]": {"species": "Rattus norvegicus", "test": "Plasma concentration in rat", "assay_type": "ADME, organism-based", "conditions": "in vivo", "how_it_was_run": "(§4)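 Central benzodiazepine receptor occupancy in rat after oral dosing, measured by displacement of [3H]Ro15-1788 binding. Plasma concentration was measured at the dose giving 50% occupancy.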"}, "Rattus norvegicus [9]": {"test_system": "Rattus norvegicus", "test": "Activity in rat elevated plus maze assay at 1 mg/kg, po", "assay_type": "functional, organism-based", "set-up": "dose 1 mg/kg", "how_it_was_run": "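Rats given test compound orally 30 min before a 5 min elevated plus maze session; vehicle 0.5% methyl cellulose po. Read-out is time on open arms as percentage of total time. n = 18 per group. Significance versus vehicle at p < 0.05.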"}, "Rattus norvegicus [10]": {"test_system": "Rattus norvegicus", "test": "Sedation in rat chain pulling assay upto 10 mg/kg, po", "assay_type": "functional, organism-based", "set-up": "dose 10 mg/kg", "how_it_was_run": "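Rat chain-pulling assay for sedation. Mean response rate recorded over a 60 min trial starting immediately after oral dosing up to 10 mg/kg. n = 11-12 per group. Significance versus vehicle at p < 0.01.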"}, "Squirrel monkey": {"test_system": "Squirrel monkey", "test": "Sedation in squirrel monkey conditioned emotional response test at 10 mg/kg, po", "assay_type": "functional, organism-based", "set-up": "dose 10 mg/kg", "conditions": "Saimiri sciureus", "how_it_was_run": "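Squirrel monkeys dosed po in 0.5% methyl cellulose vehicle. Anxiolysis was read as reversal of the suppression of lever pressing caused by a light cue signalling possible electric shock. Sedation was read as the rate of lever pressing for fruit juice reward on an RPI30 schedule. n = 10-11 per group, p < 0.05 versus vehicle.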"}, "[11]": {"target": "GABA-A receptor; anion channel (Rattus norvegicus) (UniProt O09028+P15431+P18506+P18508+P19969+P20236+P23574+P23576+P28471+P28473+P30191+P62813+P63079+P63138+Q91ZM7+Q9ES14)", "test": "Receptor occupancy by displacement of [3H]Ro 15-1788 binding from central Benzodiazepine receptor in rat at 0.3 mg/kg, po", "assay_type": "organism-based", "set-up": "dose 0.3 mg/kg", "how_it_was_run": "as §4"}, "[12]": {"test": "Plasma clearance in rhesus at 1 mg/kg, iv or 1 mg/kg, po", "assay_type": "ADME, organism-based, Macaca mulatta", "conditions": "rhesus monkey", "how_it_was_run": "as §3"}, "[13]": {"test": "Volume of distribution in rat at 1 mg/kg, iv or 1 mg/kg, po", "assay_type": "ADME, organism-based", "conditions": "in vivo, read-out: Vdss", "how_it_was_run": "as §2"}, "[14]": {"test": "Oral bioavailability in rat at 1 mg/kg, iv or 1 mg/kg, po", "assay_type": "ADME, organism-based", "conditions": "in vivo", "how_it_was_run": "as §3"}}, "note": "The source made the active and inactive calls. No cut-off for these calls is given here."}
{"smiles": "CC(C)(O)c1cnn2c(-c3ccc(F)c(-c4c(F)cccc4C#N)c3)cnc2n1", "values": [{"measurement": "Ki", "setting": "[1]", "result": 1.8, "unit": "nM"}, {"measurement": "Efficacy", "setting": "[2]", "result": 0.37, "unit": "%"}, {"measurement": "Efficacy", "setting": "[3]", "result": 0.38, "unit": "%"}, {"measurement": "clearance", "setting": "[4]", "result": 2.4, "unit": "mL/min/kg"}, {"measurement": "half-life", "setting": "[5]", "result": 11, "unit": "h"}, {"measurement": "half-life", "setting": "[6]", "result": 6.5, "unit": "h"}, {"measurement": "Vd", "setting": "[7]", "result": 1.9, "unit": "L/kg"}, {"measurement": "concentration", "setting": "Rattus norvegicus [8]", "result": 56, "unit": "nM"}, {"measurement": "Activity", "setting": "Rattus norvegicus [9]", "result": "Active"}, {"measurement": "Activity", "setting": "Rattus norvegicus [10]", "result": "inactive"}, {"measurement": "Activity", "setting": "Squirrel monkey", "result": "inactive"}, {"measurement": "Activity", "setting": "[11]", "result": 50, "unit": "%"}, {"measurement": "clearance", "setting": "[12]", "result": 5.8, "unit": "mL/min/kg"}, {"measurement": "Vd", "setting": "[13]", "result": 2.1, "unit": "L/kg"}, {"measurement": "bioavailability", "setting": "[14]", "result": 77, "unit": "%"}]}
